Assay results published in ChEMBL document CHEMBL2331353, “Synthesis and biological evaluation of some novel resveratrol amide derivatives as potential anti-tumor agents” (Eur J Med Chem, 2013).
Activity calls are given as the source filed them. No cut-off for these calls is given here.

Legend:
[1] = tested on: RAW264.7; experiment: Inhibition of LPS-induced COX-2 expression in mouse RAW264.7 cells at >0.5 uM treated for 15 mins before LPS challenge measured after 18 hrs by Western blot analysis; type: functional, cell-based
Summary of the method: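 RAW 264.7 cells (5×10^5) incubated 24 h in 12-well plates. Compound pretreatment at 0.5, 1.0 or 1.5 µM for 15 min, then LPS 1 µg/mL for 18 h. Cells lysed in lysis buffer. COX-2 protein detected by Western immunoblot.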

[2] = tested on: A549; experiment: Antitumor activity against human A549 cells assessed as inhibition of cell proliferation after 48 hrs by MTT assay; type: functional, cell-based; conditions: A549, 48 h
Summary of the method: (§1)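 Cells grown to log phase in RPMI 1640 with 10% FBS, seeded at 2×10^4 cells/mL and preincubated 24 h at 37 °C, 5% CO2. Compounds at preset concentrations added (6 wells), celecoxib as positive reference, 48 h exposure. MTT (2.5 mg/mL in PBS) for 4 h, then SDS/isobutanol/HCl extraction overnight at 37 °C. OD read at 570 nm. Triplicate wells per concentration, at least three independent runs.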

[3] = target: Prostaglandin G/H synthase 1 (Homo sapiens, UniProt P23219); experiment: Inhibition of COX-1 (unknown origin) by chemiluminescence assay
[4] = tested on: B16-F10; experiment: Antitumor activity against mouse B16F10 cells assessed as inhibition of cell proliferation after 48 hrs by MTT assay; type: functional, cell-based; conditions: B16-F10, 48 h; summary of the method: as §1
[5] = target: T1, Prostaglandin G/H synthase 2 (Mus musculus, UniProt Q05769); experiment: Inhibition of COX-2 in mouse RAW264.7 cells assessed as decrease in LPS-induced PGE2 production; type: cell-based
T1 sequence (Q05769 whole entry): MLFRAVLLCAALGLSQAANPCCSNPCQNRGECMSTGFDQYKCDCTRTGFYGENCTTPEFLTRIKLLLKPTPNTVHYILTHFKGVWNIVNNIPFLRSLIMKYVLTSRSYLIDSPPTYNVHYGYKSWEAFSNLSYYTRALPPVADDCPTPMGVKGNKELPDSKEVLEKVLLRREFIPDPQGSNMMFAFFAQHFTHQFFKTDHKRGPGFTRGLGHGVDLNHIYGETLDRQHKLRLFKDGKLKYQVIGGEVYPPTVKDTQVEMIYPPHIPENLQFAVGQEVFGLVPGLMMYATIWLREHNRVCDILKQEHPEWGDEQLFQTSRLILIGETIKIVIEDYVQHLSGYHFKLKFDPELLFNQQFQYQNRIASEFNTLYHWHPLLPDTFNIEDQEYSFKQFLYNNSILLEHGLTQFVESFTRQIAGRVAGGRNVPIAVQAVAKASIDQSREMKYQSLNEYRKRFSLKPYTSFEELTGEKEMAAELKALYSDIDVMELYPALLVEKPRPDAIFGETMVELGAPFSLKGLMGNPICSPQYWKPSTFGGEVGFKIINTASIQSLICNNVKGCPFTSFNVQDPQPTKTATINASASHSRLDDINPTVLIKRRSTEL

[6] = tested on: MCF7; experiment: Antitumor activity against human MCF7 cells assessed as inhibition of cell proliferation after 48 hrs by MTT assay; type: functional, cell-based; conditions: MCF7, 48 h; summary of the method: as §1
[7] = target: T2, Prostaglandin G/H synthase 2 (Homo sapiens, UniProt P35354); experiment: Inhibition of COX-2 (unknown origin) by chemiluminescence assay
T2 sequence (P35354 whole entry): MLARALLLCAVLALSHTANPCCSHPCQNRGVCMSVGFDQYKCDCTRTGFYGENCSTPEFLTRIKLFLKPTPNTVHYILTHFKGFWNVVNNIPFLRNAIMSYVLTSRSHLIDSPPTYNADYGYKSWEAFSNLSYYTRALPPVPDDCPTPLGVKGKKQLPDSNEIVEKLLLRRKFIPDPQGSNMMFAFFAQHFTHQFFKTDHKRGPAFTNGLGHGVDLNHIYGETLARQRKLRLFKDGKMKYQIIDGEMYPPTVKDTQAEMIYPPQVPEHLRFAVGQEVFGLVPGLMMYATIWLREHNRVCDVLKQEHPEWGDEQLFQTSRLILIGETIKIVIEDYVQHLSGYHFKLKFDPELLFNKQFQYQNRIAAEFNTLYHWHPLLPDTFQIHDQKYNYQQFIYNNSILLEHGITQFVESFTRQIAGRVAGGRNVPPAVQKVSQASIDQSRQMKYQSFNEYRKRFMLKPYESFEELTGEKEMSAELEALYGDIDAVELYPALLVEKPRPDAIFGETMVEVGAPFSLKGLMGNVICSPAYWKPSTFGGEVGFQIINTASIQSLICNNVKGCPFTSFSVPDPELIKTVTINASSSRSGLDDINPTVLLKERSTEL

Prostaglandin G/H synthase 1, sequence (P23219 whole entry): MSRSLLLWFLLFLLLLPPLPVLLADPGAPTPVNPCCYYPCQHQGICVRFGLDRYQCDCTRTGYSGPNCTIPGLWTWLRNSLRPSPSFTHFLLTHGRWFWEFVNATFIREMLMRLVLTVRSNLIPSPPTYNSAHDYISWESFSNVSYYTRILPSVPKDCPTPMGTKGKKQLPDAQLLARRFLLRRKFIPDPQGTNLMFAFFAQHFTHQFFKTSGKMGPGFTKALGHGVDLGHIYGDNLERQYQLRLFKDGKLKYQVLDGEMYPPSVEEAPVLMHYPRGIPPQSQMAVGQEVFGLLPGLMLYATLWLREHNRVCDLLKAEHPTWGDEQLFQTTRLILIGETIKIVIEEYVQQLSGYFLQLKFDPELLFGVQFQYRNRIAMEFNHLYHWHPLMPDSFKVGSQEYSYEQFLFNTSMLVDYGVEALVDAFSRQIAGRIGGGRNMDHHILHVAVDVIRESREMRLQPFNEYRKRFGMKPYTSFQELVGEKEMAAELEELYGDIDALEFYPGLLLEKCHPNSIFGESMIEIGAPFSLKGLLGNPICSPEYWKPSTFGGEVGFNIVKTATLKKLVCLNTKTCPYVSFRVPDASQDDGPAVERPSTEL

SMILES	IC50 [2] [µM]	IC50 [3] [µM]	IC50 [4] [µM]	IC50 [5] [µM]	IC50 [6] [µM]	IC50 [7] [µM]	inhibition [1]
CCNC(=O)/C=C/c1c(/C=C/c2ccc(OC)cc2)cc(OC)cc1OC	7.86	35.4	6.99	7.06	7.06	12.4	–
COc1ccc(/C=C/c2cc(OC)cc(OC)c2/C=C/C(=O)N2CCSCC2)cc1	5.4	45.2	8.1	3.18	2.76	8.01	–
COc1ccc(/C=C/c2cc(OC)cc(OC)c2/C=C/C(=O)NC(C)(C)C)cc1	8.67	> 50	7.98	5.29	13.6	11.1	–

These reach a lower IC50 [2]. Values come first.

IC50 [2] [µM]	IC50 [3] [µM]	IC50 [4] [µM]	IC50 [5] [µM]	IC50 [6] [µM]	IC50 [7] [µM]	SMILES	inhibition [1]
1.88	> 50	2.08	0.28	1.33	1.02	CCCCNC(=O)/C=C/c1c(/C=C/c2ccc(OC)cc2)cc(OC)cc1OC	Active
2.32	> 50	3.08	0.85	3.31	1.88	COc1ccc(/C=C/c2cc(OC)cc(OC)c2/C=C/C(=O)N2CCOCC2)cc1	–
